{"source": "paper PMC7805566", "about": "(Medicinal Chemistry Research, 2021)", "key": {"[1]": {"tested_on": "M. tuberculosis H37Rv", "test": "MIC against Mtb H37Rv, microplate alamar blue assay", "format": "cell-based, Mycobacterium tuberculosis", "details": "for MIC: Mycobacterium tuberculosis, H37RV"}, "[2]": {"test": "Microsomal stability, mouse liver microsomes", "format": "in vitro ADME", "outline": "(§1)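 The test compound, taken from a 10 mM DMSO stock and diluted to 100 μM in DMSO, was added to mouse or human liver microsomes and preincubated at 37 °C for 5 min. The reaction was started with buffer/NADPH working solution (5 mM); samples without NADPH were the negative controls. Aliquots at 0 and 30 min were quenched with internal standard, centrifuged at 4 °C, and measured by LC-MS/MS.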"}, "[3]": {"test": "Microsomal stability, human liver microsomes", "format": "in vitro ADME", "outline": "as §1"}, "[4]": {"test": "In vivo pharmacokinetic profiles in male ICR mice", "details": "for AUC(0-t) / Cmax / Tmax / Vd / clearance / half-life / bioavailability: male, ICR, mouse, plasma; for bioavailability: oral", "outline": "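SPF male ICR mice (22–23 g), three per route. Oral 10 mg/kg (1.0 mg/mL in 0.5% carboxymethyl cellulose/0.5% Tween 80); i.v. 2 mg/kg (0.4 mg/mL in 20% HP-β-CD with 4 mol/L HCl). Plasma extracted 20:1 with acetonitrile containing internal standard; LC-MS/MS, C18, isocratic acetonitrile/water 80:20 with 0.1% formic acid. Non-compartmental parameters; F = (AUCp.o.×dosei.v.)/(AUCi.v.×dosep.o.).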"}, "[5]": {"test": "Metabolic stability in liver microsomes", "format": "in vitro ADME", "details": "mouse and human liver microsomes, without NADPH", "outline": "as §1"}, "[6]": {"tested_on": "Vero cells"}, "[7]": {"details": "liver microsomes, previous reports ref 30; cited from earlier work"}, "[8]": {"details": "Mouse (% remaining at 30 min) With NADPH, with NADPH"}, "[9]": {"details": "Mouse (% remaining at 30 min) Without NADPH, without NADPH"}, "[10]": {"details": "Human (% remaining at 30 min) With NADPH, with NADPH"}, "[11]": {"details": "Human (% remaining at 30 min) Without NADPH, without NADPH"}}, "data": [{"smiles": "N#Cc1cc(C(F)(F)F)cc2c(=O)nc(N3CCN(CC4CCCC4)CC3)sc12", "note": "[Compound 1c, 2-(4-(cyclopentylmethyl)piperazin-1-yl)-4-oxo-6-(trifluoromethyl)-4H-benzo[e][1,3]thiazine-8-carbonitrile]", "values": [{"measurement": "MIC", "setting": "[1]", "result": 0.2, "unit": "µM"}]}, {"smiles": "N#Cc1cc(C(F)(F)F)cc2c(=O)nc(N3CCN(CC4CCCCC4)CC3)sc12", "note": "[Compound 1d, 2-(4-(cyclohexylmethyl)piperazin-1-yl)-4-oxo-6-(trifluoromethyl)-4H-benzo[e][1,3]thiazine-8-carbonitrile]", "values": [{"measurement": "MIC", "setting": "[1]", "result": 0.13, "unit": "µM"}, {"measurement": "remaining at 0.5 h, 1 µM", "setting": "[2]; [8]", "result": 38.6, "unit": "%"}, {"measurement": "remaining at 0.5 h, 1 µM", "setting": "[2]; [9]", "result": 96.4, "unit": "%"}, {"measurement": "remaining at 0.5 h, 1 µM", "setting": "[3]; [10]", "result": 26.3, "unit": "%"}, {"measurement": "remaining at 0.5 h, 1 µM", "setting": "[3]; [11]", "result": 102, "unit": "%"}, {"measurement": "increase in the volume of distribution (V) relative to macozinone", "setting": "[4]; i.v. dosing, mice", "result": 2.0, "unit": "fold"}, {"measurement": "AUC(0-t)", "setting": "[4]; iv, 2 mg/kg", "result": 445, "unit": "ng·h/mL"}, {"measurement": "Cmax", "setting": "[4]; iv, 2 mg/kg", "result": 1340, "unit": "ng/mL"}, {"measurement": "Tmax", "setting": "[4]; iv, 2 mg/kg", "result": 1.98, "unit": "min"}, {"measurement": "Vd", "setting": "[4]; iv, 2 mg/kg", "result": 11.3, "unit": "L/kg"}, {"measurement": "clearance", "setting": "[4]; iv, 2 mg/kg", "result": 71.2, "unit": "mL/min/kg"}, {"measurement": "half-life", "setting": "[4]; iv, 2 mg/kg", "result": 110, "unit": "min"}, {"measurement": "bioavailability", "setting": "[4]; 10 mg/kg", "result": 7.8, "unit": "%"}, {"measurement": "AUC(0-t)", "setting": "[4]; po, 10 mg/kg", "result": 174, "unit": "ng·h/mL"}, {"measurement": "Cmax", "setting": "[4]; po, 10 mg/kg", "result": 110, "unit": "ng/mL"}, {"measurement": "Tmax", "setting": "[4]; po, 10 mg/kg", "result": 15, "unit": "min"}, {"measurement": "half-life", "setting": "[4]; po, 10 mg/kg", "result": 104, "unit": "min"}, {"measurement": "decrease of oral bioavailability relative to macozinone", "setting": "[4]; mice", "result": "twofold"}, {"measurement": "maximum plasma concentration", "setting": "[4]; oral dosing, male ICR mice", "result": 240, "unit": "nM"}, {"measurement": "metabolism in the absence of NADPH (in words)", "setting": "[5]", "result": "neither macozinone nor 1d were metabolized"}, {"measurement": "cytotoxicity (in words)", "setting": "[6]", "result": "no cytotoxicity"}]}, {"smiles": "N#Cc1cc(C(F)(F)F)cc2c(=O)nc(N3CCN(CC4CCOC4)CC3)sc12", "note": "(centres unmarked) [Compound 1e, 4-Oxo-2-(4-((tetrahydrofuran-3-yl)methyl)piperazin-1-yl)-6-(trifluoromethyl)-4H-benzo[e][1,3]thiazine-8-carbonitrile]", "values": [{"measurement": "loss of potency relative to cyclopentyl methyl 1c", "setting": "[1]; Mtb H37Rv MIC", "result": 10, "unit": "fold"}]}, {"smiles": "N#Cc1cc(C(F)(F)F)cc2c(=O)nc(N3CCN(CC4COC4)CC3)sc12", "note": "[Compound 1f, 2-(4-(oxetan-3-ylmethyl)piperazin-1-yl)-4-oxo-6-(trifluoromethyl)-4H-benzo[e][1,3]thiazine-8-carbonitrile]", "values": [{"measurement": "antimycobacterial activity (in words)", "setting": "[1]; Mtb H37Rv", "result": "inactive"}]}, {"smiles": "O=c1nc(N2CCN(CC3CCCCC3)CC2)sc2c([N+](=O)[O-])cc(C(F)(F)F)cc12", "note": "[Macozinone, reference compound]", "values": [{"measurement": "remaining at 0.5 h, 1 µM", "setting": "[2]; [8]", "result": 50.7, "unit": "%"}, {"measurement": "remaining at 0.5 h, 1 µM", "setting": "[2]; [9]", "result": 102, "unit": "%"}, {"measurement": "remaining at 0.5 h, 1 µM", "setting": "[3]; [10]", "result": 46.8, "unit": "%"}, {"measurement": "remaining at 0.5 h, 1 µM", "setting": "[3]; [11]", "result": 101, "unit": "%"}, {"measurement": "AUC(0-t)", "setting": "[4]; iv, 2 mg/kg", "result": 423, "unit": "ng·h/mL"}, {"measurement": "Cmax", "setting": "[4]; iv, 2 mg/kg", "result": 1230, "unit": "ng/mL"}, {"measurement": "Tmax", "setting": "[4]; iv, 2 mg/kg", "result": 1.98, "unit": "min"}, {"measurement": "Vd", "setting": "[4]; iv, 2 mg/kg", "result": 5.64, "unit": "L/kg"}, {"measurement": "clearance", "setting": "[4]; iv, 2 mg/kg", "result": 75.8, "unit": "mL/min/kg"}, {"measurement": "half-life", "setting": "[4]; iv, 2 mg/kg", "result": 51.6, "unit": "min"}, {"measurement": "bioavailability", "setting": "[4]; 10 mg/kg", "result": 16.7, "unit": "%"}, {"measurement": "AUC(0-t)", "setting": "[4]; po, 10 mg/kg", "result": 354, "unit": "ng·h/mL"}, {"measurement": "Cmax", "setting": "[4]; po, 10 mg/kg", "result": 251, "unit": "ng/mL"}, {"measurement": "Tmax", "setting": "[4]; po, 10 mg/kg", "result": 15, "unit": "min"}, {"measurement": "half-life", "setting": "[4]; po, 10 mg/kg", "result": 101, "unit": "min"}, {"measurement": "metabolism in the absence of NADPH (in words)", "setting": "[5]", "result": "neither macozinone nor 1d were metabolized"}, {"measurement": "half-life (metabolic stability)", "setting": "[7]", "result": "34 to 43", "unit": "min"}]}]}
